We go through 167 variants from the RNAGym collection of RNA variant scans (doi:10.1126/science.aae0568).

First the molecules themselves.
B1: tRNA (parent)
chain: GUUCCGUUGGCGUAAUGGUAACGCGUCUCCCUCCUAAGGAGAAGACUGCGGGUUCGAGUCCCGUACGGAACG

This sample holds only a part of the variants without activity.

Variants of B1 are the subject of the data set. The data set can be described thus: yeast fitness relative to wild type (ratio to wild type); higher = fitter; tRNA-Arg(CCU), competitive growth, 37 C, YPD. Summed up:
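Start and end populations of a pooled competition were compared by 100-nucleotide paired-end sequencing of gene amplicons. The Saccharomyces cerevisiae strains carried tRNA-Arg(CCU) gene variants at the native genomic locus, synthesised with a 3% per-site mutation rate at 69 sites, and competed in YPD at 37°C for 24 hours in six parallel replicates. Darwinian fitness relative to wild type was based on the change in genotype frequencies. Genotypes required ≥ 100 starting reads, and estimates < 0.5 were set to 0.5.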
Take U8G A45C C49U: the yeast fitness is ≤ 0.5.

In the case of U8C G39C U47C U59C, the yeast fitness is ≤ 0.5.

As for U8G A43U, the yeast fitness was determined as 0.66.

U8G A36C A45U C49U: the yeast fitness was ≤ 0.5.

For the variant U8C G18A U35C U47C G50C, the yeast fitness is ≤ 0.5.

U8G C22G G25A G68A: the yeast fitness is ≤ 0.5.

Regarding U8G A20U C62A, the yeast fitness came out at 0.624.

Turning to U8C C27U G48A C49U, the yeast fitness was determined as 0.686.

For the variant U8G A37C U64A A70C, the yeast fitness is ≤ 0.5.

For U8C G48C, the yeast fitness was found to be 0.843.

For U8C G23C C29G A36G A45U, the yeast fitness is ≤ 0.5.

U8C G9A C34U G39C: the yeast fitness is ≤ 0.5.

For U8G G9A U19G U53C C60A, the yeast fitness was ≤ 0.5.

For U8G A42U A69C, the yeast fitness is 0.509.

For the variant U8G A70C, the yeast fitness was 0.633.

Take U8C C30U A37G: the yeast fitness is ≤ 0.5.

U8C U13A C24U C29G C33A U47A C55U A65C: the yeast fitness was 0.787.

Consider U8C G25A A37G A40G, for which the yeast fitness was ≤ 0.5.

As to U8C G58C, the yeast fitness is 0.919.

With U8C G58A, the yeast fitness turned out to be 1.02.

For U8G G12A G38A A69U, the yeast fitness was ≤ 0.5.

With U8C U16A C33G G41C G56C G58A G63C A65U, the yeast fitness was ≤ 0.5.

Consider U8C G12A G18A A37C C55A C60G G63C, for which the yeast fitness was ≤ 0.5.

Consider U8G C30U C31G G39A A45U G52A, for which the yeast fitness is 0.567.

As to U8C G18C C33U, the yeast fitness is ≤ 0.5.

Take U8G A14G G18A U47A C62G: the yeast fitness was ≤ 0.5.

Regarding U8G G18C A37G A40G C55G C66A, the yeast fitness is ≤ 0.5.

Regarding U8G A14G A43C, the yeast fitness is ≤ 0.5.

Regarding U8G A14U G50A, the yeast fitness was ≤ 0.5.

U8C C31U G48C C55A C60G A69G: the yeast fitness was ≤ 0.5.

Turning to U8C U19C A57U, the yeast fitness was ≤ 0.5.

Turning to U8G G12C G39A, the yeast fitness was ≤ 0.5.

For U8C G23A C30G, the yeast fitness is ≤ 0.5.

As for U8C C30G C31G G48A, the yeast fitness was ≤ 0.5.

On to U8G C22U A69U, for which the yeast fitness worked out at 0.731.

In the case of U8C G9A U13C A20C, the yeast fitness was 0.541.

On to U8C G10A A40G G67A, for which the yeast fitness is 0.593.

Regarding U8C U28A C46G C55A, the yeast fitness stood at 0.731.

Consider U8C G10C, for which the yeast fitness was 0.639.

In the case of U8C C31U C49U U54C, the yeast fitness was ≤ 0.5.

U8C G12A G25A: the yeast fitness turned out to be 0.734.

As to U8G C11G U32A C55U G67C, the yeast fitness is ≤ 0.5.

In the case of U8C U26G C33G A37C U54A, the yeast fitness was ≤ 0.5.

Regarding U8C U13C A14C C30U A42G G50C C55U, the yeast fitness is 0.671.

Take U8C G25C G38A G58A C60U: the yeast fitness is ≤ 0.5.

Take U8G C22U A43G: the yeast fitness was ≤ 0.5.

Take U8G C24G: the yeast fitness is 0.537.

Consider U8C C55A C61G, for which the yeast fitness is ≤ 0.5.

For the variant U8C U19A A37G, the yeast fitness is 0.559.

For the variant U8G G12A A21C U26C C60U, the yeast fitness was ≤ 0.5.

With U8C C49A G51U U59G C62A, the yeast fitness is ≤ 0.5.

In the case of U8G C22U, the yeast fitness stood at 0.632.

Consider U8C C27U C31A G68A, for which the yeast fitness was ≤ 0.5.

As for U8C U16C A20U C30U G39C A45G A69C, the yeast fitness is ≤ 0.5.

For U8C G17A C34U C55G, the yeast fitness was ≤ 0.5.

As to U8C C31A G52C A65U, the yeast fitness is ≤ 0.5.

For the variant U8G G9U C30A, the yeast fitness was ≤ 0.5.

As for U8C G12C G63C, the yeast fitness worked out at 0.577.

On to U8G A21G, for which the yeast fitness came to 0.582.

With U8G C22A C27U A40U, the yeast fitness was ≤ 0.5.

For the variant U8C G23C C29G A43U G50A A65C, the yeast fitness was ≤ 0.5.

As to U8C C31A A42G A57U U59A, the yeast fitness was ≤ 0.5.

Take U8C G23A C29U A45U: the yeast fitness amounted to 0.632.

With U8G G9C A37U G50C, the yeast fitness was ≤ 0.5.

U8G C24G G63C: the yeast fitness was ≤ 0.5.

With U8C G44C G48A G51A, the yeast fitness is 0.674.

For U8G A14U G50A A57U G68C, the yeast fitness was ≤ 0.5.

As for U8C C29U A43G C66U, the yeast fitness was ≤ 0.5.

For U8G A21U C29U G68C, the yeast fitness was ≤ 0.5.

Turning to U8G C31U A37G U54A C55A, the yeast fitness is ≤ 0.5.

As to U8C C27U C31A G56A, the yeast fitness is ≤ 0.5.

Turning to U8G A20C C49G G50A G56C, the yeast fitness is ≤ 0.5.

On to U8C G9A U59A A70G, for which the yeast fitness is ≤ 0.5.

Take U8C U13G: the yeast fitness worked out at 0.841.

For the variant U8C U13A, the yeast fitness is 0.809.

Turning to U8C U13A G51A, the yeast fitness came out at 0.53.

In the case of U8C U32C C46A C55A, the yeast fitness stood at 0.625.

In the case of U8C G10C A21U G23C G56A C61A A65G, the yeast fitness was ≤ 0.5.

For U8C U59A A70G, the yeast fitness stood at 0.556.

Take U8C G9A C22G U32G C49G: the yeast fitness is ≤ 0.5.

Consider U8C U16C C33U A43U C49G G50C C61U C66U, for which the yeast fitness is ≤ 0.5.

For the variant U8C G10A U16A A65G, the yeast fitness was 0.605.

Take U8G A20C A43U G67A: the yeast fitness was ≤ 0.5.

For the variant U8C G9A G41C A69U, the yeast fitness was ≤ 0.5.

With U8C C27U G51A A57U, the yeast fitness came to 0.541.

U8C C34A A45C: the yeast fitness is ≤ 0.5.

On to U8G C30G C33G C61A A69U, for which the yeast fitness is ≤ 0.5.

Turning to U8C G12A G51A C66A, the yeast fitness is ≤ 0.5.

With U8G C27U C31U C33A G67C, the yeast fitness was ≤ 0.5.

Consider U8C G9A A20C, for which the yeast fitness was 0.772.

Consider U8C G17C A42G C61A, for which the yeast fitness was ≤ 0.5.

Regarding U8G A37G C55U, the yeast fitness is ≤ 0.5.

Turning to U8C C31G G50C G56C, the yeast fitness is ≤ 0.5.

With U8G C24A C30G A40G U47G, the yeast fitness was ≤ 0.5.

In the case of U8G A21G C27A U35A C62A A65C G67A, the yeast fitness was ≤ 0.5.

Regarding U8C C27U C49U G52A C60A, the yeast fitness was ≤ 0.5.

Turning to U8C G39A, the yeast fitness stood at 0.874.

U8C G39C: the yeast fitness was 0.67.

Regarding U8C C46G, the yeast fitness came out at 1.04.

For the variant U8C U32A, the yeast fitness was 0.755.

Consider U8G A20U U53G C66G A70G, for which the yeast fitness was ≤ 0.5.

Take U8C U26A C61A A65U: the yeast fitness is ≤ 0.5.

For the variant U8C G68U A69C, the yeast fitness is ≤ 0.5.

For the variant U8C C30U A57G, the yeast fitness is 0.533.

For U8C C31G G50A, the yeast fitness stood at 0.615.

In the case of U8C U19C C55U, the yeast fitness was ≤ 0.5.

With U8C U19C C55G, the yeast fitness is ≤ 0.5.

Consider U8G C24G C33U, for which the yeast fitness was ≤ 0.5.

Take U8G C11A C27U A37G G39C C49G: the yeast fitness was ≤ 0.5.

With U8C C62U, the yeast fitness stood at 0.881.

Turning to U8C C30U C31A C33G A42G C60A, the yeast fitness is ≤ 0.5.

For the variant U8G A21G C29U C30A U32C, the yeast fitness is ≤ 0.5.

Turning to U8C G67U, the yeast fitness worked out at 0.862.

As to U8C C27U U35A U59C, the yeast fitness was ≤ 0.5.

In the case of U8C G23A A57C, the yeast fitness came out at 0.661.

With U8G C33A A37U G38C, the yeast fitness amounted to 0.529.

With U8G G9U C30A C55U, the yeast fitness was ≤ 0.5.

With U8C C31A G41A, the yeast fitness was ≤ 0.5.

Turning to U8G C33A A37U G38C A70C, the yeast fitness was ≤ 0.5.

For U8C C33G C34G C46U, the yeast fitness is ≤ 0.5.

U8G C11U U64A A70C: the yeast fitness was 0.619.

Turning to U8C U16G G25A A70G, the yeast fitness was ≤ 0.5.

As for U8C C33G A43C C66A, the yeast fitness is ≤ 0.5.

Consider U8C G10A C22G, for which the yeast fitness is ≤ 0.5.

Regarding U8G A21C U64A, the yeast fitness was found to be 0.516.

Consider U8C G10A G23C C33U, for which the yeast fitness is 0.611.

Turning to U8G C33A C49U C66G, the yeast fitness was ≤ 0.5.

For the variant U8G C33A C49U C66U, the yeast fitness worked out at 0.609.

For the variant U8C C31U C49U, the yeast fitness was 0.689.

Turning to U8C G9A G17C G56C, the yeast fitness worked out at 0.532.

Take U8G C11G U32A A57U C60A G68C: the yeast fitness is ≤ 0.5.

For the variant U8C C30G U53C C60A C61A C66G, the yeast fitness was ≤ 0.5.

Turning to U8C C46A C62U, the yeast fitness was 0.774.

On to U8C G18A C27G C34A U47A, for which the yeast fitness was ≤ 0.5.

Take U8C G50C C55A C60A: the yeast fitness is ≤ 0.5.

U8C G10A A40G A65G G67A: the yeast fitness was ≤ 0.5.

For the variant U8C C30G C49A G67A G68A, the yeast fitness was ≤ 0.5.

On to U8C G9A, for which the yeast fitness came out at 0.894.

With U8C G9C, the yeast fitness is 0.695.

U8C G25A C29G C31A C62U: the yeast fitness is ≤ 0.5.

Consider U8G C22U G23A C24G A43U, for which the yeast fitness was ≤ 0.5.

As to U8C U19A, the yeast fitness was determined as 0.923.

U8G A57G C60A: the yeast fitness was ≤ 0.5.

For the variant U8G C46G A57U, the yeast fitness is ≤ 0.5.

For U8G A15C G18C C49U U64A A69U, the yeast fitness was ≤ 0.5.

For U8G C24U C29G A45G C61U A65C G67A G68A, the yeast fitness stood at 0.568.

Turning to U8G C22U C62U, the yeast fitness amounted to 0.529.

Take U8C U16C U59A: the yeast fitness is ≤ 0.5.

U8C U19A A40C G44C G48C: the yeast fitness was ≤ 0.5.

In the case of U8C G56A, the yeast fitness is 1.06.

Consider U8C G56U, for which the yeast fitness came out at 0.755.

As to U8C U32G U47C C55G, the yeast fitness was ≤ 0.5.

Consider U8G C46G, for which the yeast fitness was found to be 0.593.

With U8C G10A C29G G56C, the yeast fitness is ≤ 0.5.

Consider U8C U32C G44A A69U, for which the yeast fitness amounted to 0.724.

Take U8G G10A C62G: the yeast fitness is ≤ 0.5.

Regarding U8C G68C, the yeast fitness turned out to be 0.958.

On to U8C G68U, for which the yeast fitness was 0.857.

In the case of U8C C29U G56C, the yeast fitness was found to be 0.538.

Consider U8C U32C G48A, for which the yeast fitness came out at 0.591.

As for U8C C29U G39C A40U, the yeast fitness was ≤ 0.5.

Regarding U8G C22U U26A G52A, the yeast fitness was ≤ 0.5.

For the variant U8C U59A, the yeast fitness stood at 0.721.

Consider U8C U59G, for which the yeast fitness turned out to be 0.901.

U8C G17A U54A G56C: the yeast fitness was ≤ 0.5.

Turning to U8G A45U, the yeast fitness is 0.648.

With U8G A14G G18A U47A C55G, the yeast fitness was ≤ 0.5.
